Among the data in ChEMBL document CHEMBL4371052, “Diarylcarbonates are a new class of deubiquitinating enzyme inhibitor” (Bioorg Med Chem Lett, 2019) are inhibition values, retold here.

Activity calls are given as the source filed them. No cut-off for these calls is given here.

Assay [1] addresses T1, Ubiquitin carboxyl-terminal hydrolase 19 (Homo sapiens) (UniProt O94966).
T1 sequence (whole entry): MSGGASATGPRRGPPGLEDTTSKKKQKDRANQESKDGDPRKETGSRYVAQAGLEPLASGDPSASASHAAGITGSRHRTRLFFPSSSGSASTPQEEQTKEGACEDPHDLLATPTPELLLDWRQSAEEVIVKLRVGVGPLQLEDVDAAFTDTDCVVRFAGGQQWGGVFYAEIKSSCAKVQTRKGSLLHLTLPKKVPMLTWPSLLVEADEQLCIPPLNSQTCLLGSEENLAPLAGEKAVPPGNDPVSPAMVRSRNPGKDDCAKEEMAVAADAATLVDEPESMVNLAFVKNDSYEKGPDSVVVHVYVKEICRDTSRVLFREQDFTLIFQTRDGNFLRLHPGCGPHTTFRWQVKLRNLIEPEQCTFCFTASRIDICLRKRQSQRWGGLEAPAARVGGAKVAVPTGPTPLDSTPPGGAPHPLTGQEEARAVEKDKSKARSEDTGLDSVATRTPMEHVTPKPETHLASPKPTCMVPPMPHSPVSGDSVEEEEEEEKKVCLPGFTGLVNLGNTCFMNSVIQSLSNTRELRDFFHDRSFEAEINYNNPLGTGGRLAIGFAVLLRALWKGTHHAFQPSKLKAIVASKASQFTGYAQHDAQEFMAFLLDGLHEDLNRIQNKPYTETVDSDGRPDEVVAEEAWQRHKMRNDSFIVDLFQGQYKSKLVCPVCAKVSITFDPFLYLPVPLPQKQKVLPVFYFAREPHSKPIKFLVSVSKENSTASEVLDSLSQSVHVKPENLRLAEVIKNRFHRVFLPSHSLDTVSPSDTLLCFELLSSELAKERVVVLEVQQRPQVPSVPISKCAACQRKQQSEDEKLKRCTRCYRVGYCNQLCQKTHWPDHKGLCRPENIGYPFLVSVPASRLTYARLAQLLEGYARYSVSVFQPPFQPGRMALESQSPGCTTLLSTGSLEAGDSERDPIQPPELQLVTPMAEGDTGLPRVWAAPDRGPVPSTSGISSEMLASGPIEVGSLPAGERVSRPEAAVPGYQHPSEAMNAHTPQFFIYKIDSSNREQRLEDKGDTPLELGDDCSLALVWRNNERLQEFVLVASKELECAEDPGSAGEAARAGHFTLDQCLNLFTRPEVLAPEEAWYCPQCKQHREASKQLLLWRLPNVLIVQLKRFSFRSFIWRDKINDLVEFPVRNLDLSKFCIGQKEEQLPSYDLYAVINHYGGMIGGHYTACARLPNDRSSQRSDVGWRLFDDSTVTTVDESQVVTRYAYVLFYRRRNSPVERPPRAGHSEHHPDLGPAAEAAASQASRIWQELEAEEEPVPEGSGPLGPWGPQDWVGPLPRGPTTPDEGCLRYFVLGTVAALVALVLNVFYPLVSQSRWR
Description: Inhibition of USP19 in HEK293T cell lysates at 25 uM using HA-tagged vinyl-sulfone as substrate preincubated for 19 to 60 mins followed by substrate addition and measured after 19 to 25 mins by Western blot analysis. Format: subcellular. The note with it: Lysate.

Assay [2] deals with Ubiquitin carboxyl-terminal hydrolase 28 (Homo sapiens) (UniProt Q96RU2). Kind of assay: Inhibition of USP28 in HEK293T cell lysates at 25 uM using HA-tagged vinyl-sulfone as substrate preincubated for 19 to 60 mins followed by substrate addition and measured after 19 to 25 mins by Western blot analysis. Format: subcellular. The note with it: Lysate.
In assay [3] the target is T2, Ubiquitin carboxyl-terminal hydrolase isozyme L3 (Homo sapiens) (UniProt P15374).
T2 sequence (whole entry): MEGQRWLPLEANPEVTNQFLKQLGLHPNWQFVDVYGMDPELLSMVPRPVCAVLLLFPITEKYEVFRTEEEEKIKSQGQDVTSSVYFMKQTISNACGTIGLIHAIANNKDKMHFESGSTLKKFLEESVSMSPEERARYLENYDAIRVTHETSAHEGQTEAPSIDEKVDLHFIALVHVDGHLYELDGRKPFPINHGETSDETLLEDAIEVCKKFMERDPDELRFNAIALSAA
Kind of assay: Inhibition of UCHL3 in HEK293T cell lysates at 25 uM using HA-tagged vinyl-sulfone as substrate preincubated for 19 to 60 mins followed by substrate addition and measured after 19 to 25 mins by Western blot analysis. Format: subcellular. The note with it: Lysate.

Assay [4] has as its target Ubiquitin carboxyl-terminal hydrolase 7 (Homo sapiens) (UniProt Q93009). Description: Inhibition of USP7 in HEK293T cell lysates at 25 uM using HA-tagged vinyl-sulfone as substrate measured after 2 to 30 mins by Western blot analysis. Format: subcellular. The note with it: Lysate. An outline of the steps: (§1)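 HEK 293T lysate (1.5 mg/ml) given compound (25 μM) or DMSO at the same time as HA-Ub-VS (1.5 μM). Aliquots withdrawn over time were run on SDS-PAGE and immunoblotted for HA.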

Assay [5] concerns the target Ubiquitin carboxyl-terminal hydrolase 15 (Homo sapiens) (UniProt Q9Y4E8). Kind of assay: Inhibition of USP15 in HEK293T cell lysates at 25 uM using HA-tagged vinyl-sulfone as substrate measured after 2 to 30 mins by Western blot analysis. The note with it: Lysate. Format: subcellular. An outline of the steps: as §1
For orientation: In western blotting, separated proteins are transferred to a membrane and probed.

The target of assay [6] is Ubiquitin carboxyl-terminal hydrolase isozyme L5 (Homo sapiens) (UniProt Q9Y5K5). Kind of assay: Inhibition of UCHL5 in HEK293T cell lysates assessed as enzyme recovery at 250 uM using HA-tagged vinyl-sulfone as substrate preincubated for 40 mins followed by 10-fold dilution and subsequent substrate addition measured within 15 mins by Western blot analysis. Format: subcellular. The note with it: Lysate.

The target in assay [7] is Ubiquitin carboxyl-terminal hydrolase 9X (Homo sapiens) (UniProt Q93008). Description: Inhibition of recombinant His6-tagged USP9x catalytic domain (unknown origin) using Ub-AMC as substrate by fluorescence assay. The note with it: TDE = time-dependent effect.
Ubiquitin carboxyl-terminal hydrolase 9X (Homo sapiens), sequence (Q93008 whole entry, the tested form may be a part): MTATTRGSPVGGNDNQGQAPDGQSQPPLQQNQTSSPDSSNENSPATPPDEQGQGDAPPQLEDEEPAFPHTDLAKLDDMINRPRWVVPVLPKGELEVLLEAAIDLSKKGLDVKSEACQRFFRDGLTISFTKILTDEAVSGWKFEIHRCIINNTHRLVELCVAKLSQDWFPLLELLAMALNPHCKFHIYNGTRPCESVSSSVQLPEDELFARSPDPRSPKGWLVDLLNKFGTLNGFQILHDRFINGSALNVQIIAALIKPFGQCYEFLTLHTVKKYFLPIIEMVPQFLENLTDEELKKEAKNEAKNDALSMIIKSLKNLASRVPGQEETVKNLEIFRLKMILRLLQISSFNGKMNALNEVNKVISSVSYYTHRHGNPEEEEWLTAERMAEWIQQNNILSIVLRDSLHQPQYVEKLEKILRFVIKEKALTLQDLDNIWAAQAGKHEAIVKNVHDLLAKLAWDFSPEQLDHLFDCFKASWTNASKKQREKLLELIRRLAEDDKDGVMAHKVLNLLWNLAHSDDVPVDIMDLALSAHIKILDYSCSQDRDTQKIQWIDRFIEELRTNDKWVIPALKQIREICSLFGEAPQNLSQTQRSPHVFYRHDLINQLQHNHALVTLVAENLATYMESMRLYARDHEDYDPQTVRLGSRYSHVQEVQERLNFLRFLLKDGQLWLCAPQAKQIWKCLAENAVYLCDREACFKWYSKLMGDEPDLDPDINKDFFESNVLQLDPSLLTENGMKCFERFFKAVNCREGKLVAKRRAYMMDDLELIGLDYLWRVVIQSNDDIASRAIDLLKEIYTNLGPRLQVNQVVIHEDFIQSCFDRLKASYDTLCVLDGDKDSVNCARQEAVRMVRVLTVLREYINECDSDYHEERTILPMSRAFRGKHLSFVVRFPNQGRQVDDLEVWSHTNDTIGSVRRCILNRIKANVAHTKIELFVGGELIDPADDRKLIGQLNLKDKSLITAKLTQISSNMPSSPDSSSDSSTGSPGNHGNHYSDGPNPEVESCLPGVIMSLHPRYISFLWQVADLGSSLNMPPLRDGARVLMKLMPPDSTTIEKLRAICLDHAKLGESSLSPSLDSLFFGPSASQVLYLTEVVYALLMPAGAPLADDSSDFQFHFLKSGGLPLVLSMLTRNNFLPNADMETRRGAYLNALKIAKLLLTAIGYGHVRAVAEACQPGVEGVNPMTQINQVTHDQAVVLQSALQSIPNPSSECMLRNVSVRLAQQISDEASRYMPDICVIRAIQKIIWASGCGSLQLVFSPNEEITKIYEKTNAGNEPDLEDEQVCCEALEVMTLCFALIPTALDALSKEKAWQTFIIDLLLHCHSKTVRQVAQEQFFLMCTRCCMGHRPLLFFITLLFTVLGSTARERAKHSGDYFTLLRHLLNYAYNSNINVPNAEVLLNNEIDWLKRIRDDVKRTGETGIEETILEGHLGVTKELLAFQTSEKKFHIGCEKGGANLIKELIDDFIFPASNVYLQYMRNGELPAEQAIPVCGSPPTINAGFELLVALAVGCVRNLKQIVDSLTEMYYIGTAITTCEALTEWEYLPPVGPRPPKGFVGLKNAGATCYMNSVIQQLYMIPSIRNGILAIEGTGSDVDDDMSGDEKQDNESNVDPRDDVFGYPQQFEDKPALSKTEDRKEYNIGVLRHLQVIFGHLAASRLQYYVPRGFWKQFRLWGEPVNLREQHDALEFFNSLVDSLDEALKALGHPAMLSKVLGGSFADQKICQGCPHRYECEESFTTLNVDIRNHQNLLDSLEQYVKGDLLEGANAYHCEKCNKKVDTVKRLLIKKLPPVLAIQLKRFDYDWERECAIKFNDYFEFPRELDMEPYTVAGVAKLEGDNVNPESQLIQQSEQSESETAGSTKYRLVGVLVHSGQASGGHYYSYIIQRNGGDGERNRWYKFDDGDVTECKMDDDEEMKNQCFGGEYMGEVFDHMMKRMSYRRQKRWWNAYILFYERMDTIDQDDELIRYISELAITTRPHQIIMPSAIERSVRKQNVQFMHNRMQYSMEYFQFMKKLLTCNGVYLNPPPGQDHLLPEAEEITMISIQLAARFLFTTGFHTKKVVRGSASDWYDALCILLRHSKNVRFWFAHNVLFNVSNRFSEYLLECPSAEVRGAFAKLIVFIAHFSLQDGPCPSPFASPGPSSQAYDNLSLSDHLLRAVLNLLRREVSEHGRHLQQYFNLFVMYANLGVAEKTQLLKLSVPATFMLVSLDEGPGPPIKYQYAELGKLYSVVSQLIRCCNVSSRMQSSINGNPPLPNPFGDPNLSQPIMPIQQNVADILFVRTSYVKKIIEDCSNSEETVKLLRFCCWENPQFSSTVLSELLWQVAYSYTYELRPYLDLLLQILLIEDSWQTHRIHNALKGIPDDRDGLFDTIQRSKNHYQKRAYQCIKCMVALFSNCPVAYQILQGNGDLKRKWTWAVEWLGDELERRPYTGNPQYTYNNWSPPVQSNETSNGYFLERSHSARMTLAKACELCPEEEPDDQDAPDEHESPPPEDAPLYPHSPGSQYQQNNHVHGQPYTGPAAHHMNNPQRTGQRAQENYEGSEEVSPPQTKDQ

Ubiquitin carboxyl-terminal hydrolase 15 (Homo sapiens), sequence (Q9Y4E8 whole entry): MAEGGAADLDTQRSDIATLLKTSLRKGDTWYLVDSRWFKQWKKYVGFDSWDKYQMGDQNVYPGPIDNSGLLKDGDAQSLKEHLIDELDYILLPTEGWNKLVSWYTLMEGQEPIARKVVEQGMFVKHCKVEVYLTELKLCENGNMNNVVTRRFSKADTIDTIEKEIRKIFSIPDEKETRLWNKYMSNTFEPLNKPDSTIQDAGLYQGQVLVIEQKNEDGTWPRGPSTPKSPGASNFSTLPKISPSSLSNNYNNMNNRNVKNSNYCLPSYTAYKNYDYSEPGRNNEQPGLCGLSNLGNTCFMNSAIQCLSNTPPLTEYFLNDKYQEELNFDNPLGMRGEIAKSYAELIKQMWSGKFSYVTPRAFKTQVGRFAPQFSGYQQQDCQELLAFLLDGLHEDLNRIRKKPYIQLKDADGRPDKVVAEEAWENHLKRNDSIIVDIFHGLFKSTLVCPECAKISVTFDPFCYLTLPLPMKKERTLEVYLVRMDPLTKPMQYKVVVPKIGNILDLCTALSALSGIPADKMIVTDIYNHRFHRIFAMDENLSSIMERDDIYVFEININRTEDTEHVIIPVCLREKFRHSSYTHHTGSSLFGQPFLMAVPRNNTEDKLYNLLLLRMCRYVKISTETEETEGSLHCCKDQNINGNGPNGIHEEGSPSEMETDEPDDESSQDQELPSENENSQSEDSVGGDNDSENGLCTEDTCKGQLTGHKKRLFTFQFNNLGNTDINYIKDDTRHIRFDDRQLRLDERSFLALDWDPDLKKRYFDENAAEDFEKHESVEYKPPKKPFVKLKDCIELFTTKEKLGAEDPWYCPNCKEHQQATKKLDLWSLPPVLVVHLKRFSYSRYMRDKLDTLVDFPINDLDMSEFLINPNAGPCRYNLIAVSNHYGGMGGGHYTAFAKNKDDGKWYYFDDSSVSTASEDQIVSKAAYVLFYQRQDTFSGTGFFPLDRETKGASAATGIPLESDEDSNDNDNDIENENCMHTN
Ubiquitin carboxyl-terminal hydrolase isozyme L5 (Homo sapiens), sequence (Q9Y5K5 whole entry): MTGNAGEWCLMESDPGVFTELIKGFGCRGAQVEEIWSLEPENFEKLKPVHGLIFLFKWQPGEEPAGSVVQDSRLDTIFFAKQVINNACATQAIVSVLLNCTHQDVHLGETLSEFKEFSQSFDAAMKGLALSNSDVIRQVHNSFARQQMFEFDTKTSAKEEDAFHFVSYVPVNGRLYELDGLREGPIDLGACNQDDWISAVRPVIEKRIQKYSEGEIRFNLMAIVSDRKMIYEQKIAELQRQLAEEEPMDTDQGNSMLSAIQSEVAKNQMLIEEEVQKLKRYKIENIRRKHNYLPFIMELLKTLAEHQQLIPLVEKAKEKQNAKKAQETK
Ubiquitin carboxyl-terminal hydrolase 7 (Homo sapiens), sequence (Q93009 whole entry, looked up): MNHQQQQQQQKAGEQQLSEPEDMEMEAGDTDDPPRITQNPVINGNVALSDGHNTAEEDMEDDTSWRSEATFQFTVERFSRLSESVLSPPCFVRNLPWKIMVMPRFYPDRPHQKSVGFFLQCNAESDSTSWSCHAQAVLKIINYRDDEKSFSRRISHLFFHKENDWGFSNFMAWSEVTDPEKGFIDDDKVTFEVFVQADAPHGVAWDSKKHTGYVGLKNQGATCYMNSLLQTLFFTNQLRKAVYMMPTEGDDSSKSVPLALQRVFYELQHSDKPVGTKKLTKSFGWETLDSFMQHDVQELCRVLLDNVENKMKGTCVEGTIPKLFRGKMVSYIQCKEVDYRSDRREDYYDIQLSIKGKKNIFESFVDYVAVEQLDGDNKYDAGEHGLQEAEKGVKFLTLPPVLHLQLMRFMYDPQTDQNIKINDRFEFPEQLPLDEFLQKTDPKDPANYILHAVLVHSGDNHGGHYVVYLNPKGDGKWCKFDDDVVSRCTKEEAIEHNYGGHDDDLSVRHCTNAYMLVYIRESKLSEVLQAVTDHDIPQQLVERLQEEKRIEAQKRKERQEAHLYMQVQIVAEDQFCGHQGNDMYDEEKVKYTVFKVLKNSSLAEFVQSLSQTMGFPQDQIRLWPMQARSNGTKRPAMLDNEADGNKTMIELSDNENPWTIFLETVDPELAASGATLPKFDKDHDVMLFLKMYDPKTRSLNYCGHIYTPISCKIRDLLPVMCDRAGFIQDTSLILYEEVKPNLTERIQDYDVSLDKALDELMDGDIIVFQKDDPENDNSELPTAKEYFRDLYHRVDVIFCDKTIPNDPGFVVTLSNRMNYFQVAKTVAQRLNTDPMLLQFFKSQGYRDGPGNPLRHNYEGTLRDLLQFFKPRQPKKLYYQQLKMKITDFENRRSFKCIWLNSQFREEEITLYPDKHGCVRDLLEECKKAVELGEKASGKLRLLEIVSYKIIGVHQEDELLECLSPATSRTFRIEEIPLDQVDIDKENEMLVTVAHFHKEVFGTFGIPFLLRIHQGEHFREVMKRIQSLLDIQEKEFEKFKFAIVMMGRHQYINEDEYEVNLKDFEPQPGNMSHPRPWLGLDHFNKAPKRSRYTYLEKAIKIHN

For `NCc1ccc(OC(=O)Oc2ccc3ccccc3c2)cc1`, the inhibition result in assay [1], in assay [2] and in assay [6] was “Active” throughout. The inhibition result in assay [3], in assay [4] and in assay [5] was “inactive” each time. Further, the inhibition result in assay [7] is “Tde”.
